ChEMBL document CHEMBL1649451, “In vivo selection of reduced susceptibility to carbapenems in Acinetobacter baumannii related to ISAba1-mediated overexpression of the natural bla(OXA-66) oxacillinase gene” (2009)
Converted amounts (≈) assume the structure as drawn.

Assays:
Type in all cases: functional
Acinetobacter baumannii [1] = assay: Antimicrobial activity against bla OXA-66 gene-deficient Acinetobacter baumannii isolate A2 by Etest method
Outline: (§1)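 Etest strips on Mueller-Hinton agar, incubated at 37°C; MIC read from strip for clinical A. baumannii isolates A1 and A2 (clonally related, genotyped by ApaI PFGE).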

Acinetobacter baumannii [2] = assay: Antimicrobial activity against carbapenem-resistant Acinetobacter baumannii isolate A2 by Etest method; outline: as §1
Acinetobacter baumannii [3] = assay: Antimicrobial activity against carbapenem-susceptible Acinetobacter baumannii isolate A1 by Etest method; outline: as §1

Row | SMILES | MIC (Acinetobacter baumannii [1]) | MIC (Acinetobacter baumannii [2]) | MIC (Acinetobacter baumannii [3])
1 | C[C@@H](O)[C@H]1C(=O)N2C(C(=O)O)=C(SCCNC=N)C[C@H]12 [IMIPENEM ANHYDROUS] | 0.5 µg/mL (≈ 1.67 µM) | 4 µg/mL (≈ 13.4 µM) | 2 µg/mL (≈ 6.68 µM)
2 | CC(C)(O/N=C(\C(=O)N[C@@H]1C(=O)N2C(C(=O)[O-])=C(C[n+]3ccccc3)CS[C@H]12)c1csc(N)n1)C(=O)O [CEFTAZIDIME] | 128 µg/mL (≈ 234 µM) | 128 µg/mL (≈ 234 µM) | 128 µg/mL (≈ 234 µM)
3 | C[C@@H](O)[C@H]1C(=O)N2C(C(=O)O)=C(S[C@@H]3CN[C@H](C(=O)N(C)C)C3)[C@H](C)[C@H]12 [MEROPENEM] | 0.5 µg/mL (≈ 1.3 µM) | 6 µg/mL (≈ 15.6 µM) | 3 µg/mL (≈ 7.82 µM)
4 | CO[C@H]1/C=C/O[C@@]2(C)Oc3c(C)c(O)c4c(O)c(c(/C=N/N5CCN(C)CC5)c(O)c4c3C2=O)NC(=O)/C(C)=C\C=C\[C@H](C)[C@H](O)[C@@H](C)[C@@H](O)[C@@H](C)[C@H](OC(C)=O)[C@@H]1C [RIFAMPIN] | 128 µg/mL (≈ 156 µM) | 8 µg/mL (≈ 9.72 µM) | 8 µg/mL (≈ 9.72 µM)
